Values after ≈ are worked out from the molar mass of the structure shown.
Key:
[1] = Cytotoxicity against human HepG2 cells assessed as reduction in cell viability after 48 hrs by MTT assay; type: toxicity, cell-based; details: read-out: TC50
Summary of the method: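 HepG2 cells in supplemented MEM, 9570/well, plated overnight at 37 °C. Twelve 1.6-fold dilutions in duplicate, 57–10,000 ng/mL, for 48 h; mefloquine plate control. MTT added for 1 h at room temperature in the dark, formazan dissolved in acidified isopropanol, absorbance read. IC50 by sigmoidal variable-slope nonlinear regression.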

[2] = system: Leishmania major; assay: Antileishmanial activity against luciferase-expressing Leishmania major amastigotes infected in mouse RAW264.7 cells after 96 hrs by luminescence assay; type: functional, cell-based; details: RAW264.7, 96 h
Summary of the method: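 RAW 264.7 macrophages, 10,000/well, 24 h at 37 °C, then infected overnight with luciferase-expressing L. major promastigotes (100,000/well) and washed three times. Twelve two-fold dilutions in duplicate, final […]–10,000 ng/mL. 96 h at 37 °C, 5% CO2, then luciferin 30 min in the dark and luminescence read. IC50 by sigmoidal variable-slope nonlinear regression.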

[3] = Cytotoxicity against […] cells assessed as reduction in cell viability after 96 hrs by presto blue assay; type: toxicity; details: read-out: TC50
Summary of the method: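 NIH 3T3 cells in phenol red-free DMEM with 2% FBS, 5×10^4/well, left 2 h to attach, then exposed to compound 96 h at 37 °C, 5% CO2. PrestoBlue added for 4 h, fluorescence read at ex 530/em 590 nm.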

[4] = system: Trypanosoma cruzi; assay: Antitrypanosomal activity against Trypanosoma cruzi Tulahuen amastigotes infected in […] cells after 96 hrs by chlorophenol red-beta-D-galactopyranoside based assay; details: NIH3T3, 96 h
[5] = system: Trypanosoma brucei brucei; assay: Antitrypanosomal activity against Trypanosoma brucei brucei 427 bloodstream forms after 48 hrs by presto blue dye based fluorescence assay; type: functional; details: Trypanosoma brucei, 427, 48 h
[6] = Intrinsic clearance in rat hepatocytes assessed per million cells; type: ADME, cell-based, Hepatocyte
[7] = Thermodynamic aqueous solubility of the compound; type: physicochemical; details: buffer; read-out: Therm_solubility
[8] = Intrinsic clearance in human liver microsomes; type: ADME
[9] = Lipophilicity, log D of the compound at pH 7.4; type: physicochemical; details: buffer
[10] = Ratio of drug level in BALB/c mouse brain to plasma at 10 mg/kg, ip administered as single dose at 0.25 hrs post dose by LC-MS/MS analysis; type: ADME, organism-based
Summary of the method: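 Female BALB/c mice, 8–12 weeks, single 10 mg/kg i.p. dose (10 mL/kg) in NMP/solutol HS/saline solution. Three mice per time point. Plasma (K2EDTA) and brain collected; brain washed in PBS and homogenized in PBS pH 7.4 to three times its weight. Protein precipitation with acetonitrile, then LC-MS/MS (LLOQ 1.04 ng/mL plasma, 2.08 ng/mL brain). Non-compartmental analysis.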

[11] = Protein binding in human plasma; type: ADME, cell-free
[12] = Fraction unbound in human plasma; type: ADME, cell-free

SMILES	EC50 [2]	EC50 [4]	EC50 [5]	CLH [6]	solubility thermodynamic [7]	CLH [8]	logD [9]	BPR [10]	PPB [11]	Fu [12]	CC50 at 48 h [1]	CC50 at 96 h [3]
Fc1cccc(COc2ccc(Nc3ncnc4ccc(-c5cccc(N6CCOCC6)c5)cc34)cc2Cl)c1											> 20 µM	
O=S(=O)(c1ccc(-c2ccc3ncnc(Nc4ccc(OCc5cccc(F)c5)cc4)c3c2)cc1)N1CCOCC1											> 20 µM	
CCOCCOc1ccnc2ccc(-c3ccc(S(=O)(=O)N4CCOCC4)cc3)cc12	> 20 µM	> 20 µM	0.71 µM								> 20 µM	
Cc1nnc(Nc2ccnc3ccc(-c4ccc(S(=O)(=O)N5CCOCC5)cc4)cc23)nc1C	> 20 µM	> 20 µM	3.1 µM								> 20 µM	> 20 µM
O=S(=O)(c1ccc(-c2ccc3nccc(Nc4ccncc4)c3c2)cc1)N1CCOCC1	> 20 µM	> 20 µM	0.11 µM								> 20 µM	> 20 µM
Cc1noc(C)c1Nc1ccnc2ccc(-c3ccc(S(=O)(=O)N4CCOCC4)cc3)cc12	> 20 µM	> 20 µM	6.6 µM								> 20 µM	> 20 µM
O=S(=O)(c1ccc(-c2ccc3nccc(Nc4ccncn4)c3c2)cc1)N1CCOCC1	> 20 µM	> 20 µM	0.024 µM	31.5 µL/min	1.4 µM (≈ 0.627 µg/mL)	207.5 µL/min/mg	3.3	0.01	95.6%		> 20 µM	> 20 µM
N#Cc1cnc(Nc2ccnc3ccc(-c4ccc(S(=O)(=O)N5CCOCC5)cc4)cc23)cn1	> 20 µM	> 20 µM	7.9 µM								> 20 µM	> 20 µM
O=S(=O)(c1ccc(-c2ccc3nccc(Nc4cnccn4)c3c2)cc1)N1CCOCC1	> 20 µM	> 20 µM	> 20 µM								> 20 µM	> 20 µM
O=S(=O)(c1ccc(-c2ccc3nccc(Nc4ccccc4)c3c2)cc1)N1CCOCC1	7.1 µM	6.2 µM	0.98 µM								> 20 µM	> 20 µM
Cc1cc(Nc2ccnc3ccc(-c4ccc(S(=O)(=O)N5CCOCC5)cc4)cc23)on1	> 20 µM	7.6 µM	1.1 µM								> 20 µM	> 20 µM
O=S(=O)(c1ccc(-c2ccc3nccc(Nc4cccnc4)c3c2)cc1)N1CCOCC1	> 20 µM	> 20 µM	3.8 µM								> 20 µM	> 20 µM
O=S(=O)(c1ccc(-c2ccc3nccc(Nc4ccnnc4)c3c2)cc1)N1CCOCC1	> 20 µM	> 20 µM	> 20 µM								> 20 µM	> 20 µM
Cc1cnnc(Nc2ccnc3ccc(-c4ccc(S(=O)(=O)N5CCOCC5)cc4)cc23)c1	> 20 µM	> 20 µM	2 µM								> 20 µM	> 20 µM
O=S(=O)(c1ccc(-c2ccc3nccc(Nc4ccccn4)c3c2)cc1)N1CCOCC1	> 20 µM	16 µM	4.5 µM								> 20 µM	> 20 µM
O=S(=O)(c1ccc(-c2ccc3ncccc3c2)cc1)N1CCOCC1	> 20 µM	> 20 µM	> 20 µM								> 20 µM	> 20 µM
CCn1nccc1Nc1ccnc2ccc(-c3ccc(S(=O)(=O)N4CCOCC4)cc3)cc12	> 20 µM	> 20 µM	2.5 µM								> 20 µM	> 20 µM
O=S(=O)(c1ccc(-c2ccc3nccc(Nc4ccc5[nH]nnc5c4)c3c2)cc1)N1CCOCC1	> 20 µM	> 20 µM	16 µM								> 20 µM	> 20 µM
COc1ncc(Nc2ccnc3ccc(-c4ccc(S(=O)(=O)N5CCOCC5)cc4)cc23)cn1	> 20 µM	> 20 µM	5.6 µM								> 20 µM	> 20 µM
CS(=O)(=O)CCNCc1ccc(-c2ccc3ncnc(Nc4ccc(OCc5cccc(F)c5)c(Cl)c4)c3c2)o1 [LAPATINIB]											> 20 µM	

The next lines start with results.

EC50 [2]	EC50 [4]	EC50 [5]	CLH [6]	solubility thermodynamic [7]	CLH [8]	logD [9]	BPR [10]	PPB [11]	Fu [12]	SMILES	CC50 at 48 h [1]	CC50 at 96 h [3]
1.2 µM	6.1 µM	1.6 µM								Cc1cnc(Nc2ccnc3ccc(-c4ccc(S(=O)(=O)N5CCOCC5)cc4)cc23)s1	> 20 µM	> 20 µM
5.7 µM	3.6 µM	0.31 µM								COc1ccc(Nc2ccnc3ccc(-c4ccc(S(=O)(=O)N5CCOCC5)cc4)cc23)cc1C	9 µM	15 µM
4.5 µM	3.9 µM	0.072 µM								Cc1cc(Nc2ccnc3ccc(-c4ccc(S(=O)(=O)N5CCOCC5)cc4)cc23)sn1	> 20 µM	> 20 µM
5.3 µM	7.2 µM	1.7 µM								COc1ccc(Nc2ccnc3ccc(-c4ccc(S(=O)(=O)N5CCOCC5)cc4)cc23)cc1Cl	> 20 µM	> 20 µM
5.8 µM	> 20 µM	3.2 µM								O=[N+]([O-])c1ccc(Nc2ccnc3ccc(-c4ccc(S(=O)(=O)N5CCOCC5)cc4)cc23)cn1	> 20 µM	> 20 µM
5.4 µM	> 20 µM	1.2 µM								O=S(=O)(c1ccc(-c2ccc3nccc(Nc4cncs4)c3c2)cc1)N1CCOCC1	> 20 µM	> 20 µM
1.2 µM	2.8 µM	0.37 µM	19 µL/min	2 µM (≈ 1.14 µg/mL)	98 µL/min/mg				< 0.1%	O=S(=O)(c1ccc(-c2ccc3nccc(Nc4ccc(OCc5cccc(F)c5)cc4)c3c2)cc1)N1CCOCC1	> 5 µM	
0.37 µM	> 20 µM	3.8 µM		1 µM (≈ 0.482 µg/mL)				99.6%		O=S(=O)(c1ccc(-c2ccc3nccc(Nc4ncc(Cl)cn4)c3c2)cc1)N1CCOCC1	> 20 µM	> 20 µM
2 µM	> 20 µM	4.7 µM								O=S(=O)(c1ccc(-c2ccc3nccc(Nc4nnc(C5CC5)s4)c3c2)cc1)N1CCOCC1	> 20 µM	> 20 µM
3.1 µM	> 20 µM	4.2 µM								CCc1nnc(Nc2ccnc3ccc(-c4ccc(S(=O)(=O)N5CCOCC5)cc4)cc23)s1	> 20 µM	> 20 µM
